Measured values gathered from unrelated publications.
Target: Proto-oncogene tyrosine-protein kinase ROS (ROS1, Homo sapiens, UniProt P08922)

effect on | mode | technique | concentration | measurement | value | Compound
cell-free assay |  | competition with immobilised ligand | 1 µM | remaining binding | 100% | CC(=O)c1c(NS(C)(=O)=O)c2cc(-c3ccc(Cl)cc3)c(-c3ccc(Cl)cc3Cl)nc2n(C)c1=O
enzyme activity | inhibitor |  | 10 µM | inhibition | 13% | Cc1ccc(Nc2nccc(N(C)c3ccc4c(C)n(C)nc4c3)n2)cc1S(N)(=O)=O
cell-free assay |  | competition with immobilised ligand | 1 µM | remaining binding | 93% | CCC(=O)N[C@H]1CC[C@@H](C(=O)N(C)c2ccc(-c3nc4ccccc4o3)cc2)C1
enzyme activity | inhibitor |  | 10 µM | remaining activity | 105% | CCCOc1ccc(OC)c(F)c1C(=O)c1ccc(C(=O)N[C@@H]2CNC[C@H]2NC(=O)c2ccc3[nH]ncc3c2)cc1
binding |  |  | 1 µM | remaining binding | 88% | F[C@@H]1CCN(c2nccc(-c3cnn4ncccc34)n2)C1
enzyme activity | inhibitor |  | 1 µM | activity vs control | 92% | Cc1ccc(C(=O)NCc2ccsc2)cc1C#Cc1cn(C(C)C)c2ncnc(N)c12
cell-free assay |  | competition with immobilised ligand | 1 µM | remaining binding | 82% | CO[C@@H](C)c1c(Nc2ccc([C@@H](N(C)C(=O)C3CCS(=O)(=O)CC3)C(F)(F)F)cc2)cnc2cc(Cl)nn12
enzyme activity | inhibitor |  | 5 µM | remaining activity | 85.5% | O=C(Nc1cnn(-c2csc(C(=O)NC3COC3)c2)c1)Nc1c(F)cccc1Cl
cell-free assay |  | competition with immobilised ligand | 0.1 µM | remaining binding | 100% | COCCOc1nc(-c2ccc(Cl)nc2)nc2c1CN(C(=O)c1ncn3ccccc13)CC2
enzyme activity | inhibitor |  | 1 µM | inhibition | -2% | COc1cc2ncnc(Nc3ccc(Oc4ccccc4)c(C)c3C)c2cc1OC
enzyme activity |  |  | 23.5 nM | remaining activity | 78% | Cc1ccc(C(=O)Nc2ccc(CN3CCN(C)CC3)c(C(F)(F)F)c2)cc1C#Cc1cnc2cccnn12
cell-free assay |  |  | 0.5 µM | remaining signal | 95.7% | CNC(=O)c1cc(Oc2ccc(NC(=O)Nc3ccc(Cl)c(C(F)(F)F)c3)cc2)ccn1
enzyme activity | inhibitor |  | 0.4 µM | inhibition | 0% | CNCc1ccc(-c2cc(-c3nc(-c4ccc(S(=O)(=O)C(C)C)cc4)cnc3N)on2)cc1
enzyme activity | inhibitor |  | 10 µM | inhibition | 35% | CCN(CC)CCNC(=O)c1c(C)[nH]c(/C=C2\C(=O)Nc3ccc(F)cc32)c1C
enzyme activity | inhibitor |  | 1 µM | inhibition | 51% | C=CC(=O)Nc1cc(Nc2nccc(Nc3cc(Cl)c(F)cc3C(C)(C)O)n2)c(OC)cc1N1CC[C@@H](N(C)C)C1
cell-free assay |  | competition with immobilised ligand | 1 µM | remaining binding | 100% | N#Cc1ccc(Nc2ccc3[nH]c(=O)[nH]c3c2)c(Cl)c1
enzyme activity | inhibitor |  | 10 µM | remaining activity | 106% | CCN(CC)c1ccc(C2=NNC(=O)CC2C)cc1[N+](=O)[O-] (stereo not drawn)
enzyme activity | inhibitor | radiometric | 1 µM | inhibition | 89% | CNC(=O)c1cc2c(Oc3ccc(NC(=O)C4(C(=O)Nc5ccc(F)cc5)CC4)cc3)ccnc2cc1OC
enzyme activity | inhibitor |  | 0.1 µM | activity vs control | 111% | Cc1cc(NC(=O)c2cccc3cc(-c4cccc5[nH]nc(N)c45)ccc23)ccc1F
cell-free assay |  |  | 0.5 µM | remaining signal | 71% | N#CCCc1ccc2c(c1)-c1[nH]c3ccc([N+](=O)[O-])cc3c1CC(=O)N2
cell-free assay |  | competition with immobilised ligand | 1 µM | remaining binding | 99% | Cc1c(NC(=O)c2cc(C(N)=O)nc3cc(F)ccc23)c(C(F)(F)F)nn1Cc1ccc(C#N)cc1
cell-free assay |  |  | 0.5 µM | remaining signal | 99.9% | COc1ccc(COc2ccc(Cc3cnc(N)nc3N)cc2OC)cc1
enzyme activity | inhibitor | radiometric | 1 µM | remaining activity | 109% | CC(C)(C)c1nc2c(s1)c1nc(N)ncc1c1ccc(NS(=O)(=O)c3c(F)cccc3F)c(F)c12
cell-free assay |  | competition with immobilised ligand | 1 µM | remaining binding | 100% | CC(=O)N1CCC(c2ccc(C(=O)NC(=N)N)cc2C(F)(F)F)CC1
enzyme activity | inhibitor | radiometric | 1 µM | remaining activity | 103% | Cc1cnc(NC2CCOCC2)nc1-n1cnc(C(=O)NC(CN)c2cc(F)cc(Cl)c2)c1 (stereo not drawn)
cell-free assay |  |  | 0.5 µM | remaining signal | 94.4% | C[S+]([O-])c1ccc(-c2nc(-c3ccncc3)c(-c3ccc(F)cc3)[nH]2)cc1 (stereo not drawn)
cell-free assay |  | competition with immobilised ligand | 0.1 µM | remaining binding | 96% | Cc1c[nH]c2nccc(Oc3c(F)cc(Nc4cc(Cl)nc(N)n4)cc3F)c12
